Data taken from ChEMBL document CHEMBL5126600, “Discovery of the First-in-Class G9a/GLP Covalent Inhibitors” (J Med Chem, 2022).

Legend:
[1] = biological target: T1, Histone-lysine N-methyltransferase EHMT1 (Homo sapiens, UniProt Q9H9B1); experiment: Inhibition of human GLP (982 to 1266 residues) using H3 peptide substrate preincubated for 5 mins followed by SAM addition measured after 10 mins by SAHH-coupled biochemical assay
T1 sequence (Q9H9B1 whole entry): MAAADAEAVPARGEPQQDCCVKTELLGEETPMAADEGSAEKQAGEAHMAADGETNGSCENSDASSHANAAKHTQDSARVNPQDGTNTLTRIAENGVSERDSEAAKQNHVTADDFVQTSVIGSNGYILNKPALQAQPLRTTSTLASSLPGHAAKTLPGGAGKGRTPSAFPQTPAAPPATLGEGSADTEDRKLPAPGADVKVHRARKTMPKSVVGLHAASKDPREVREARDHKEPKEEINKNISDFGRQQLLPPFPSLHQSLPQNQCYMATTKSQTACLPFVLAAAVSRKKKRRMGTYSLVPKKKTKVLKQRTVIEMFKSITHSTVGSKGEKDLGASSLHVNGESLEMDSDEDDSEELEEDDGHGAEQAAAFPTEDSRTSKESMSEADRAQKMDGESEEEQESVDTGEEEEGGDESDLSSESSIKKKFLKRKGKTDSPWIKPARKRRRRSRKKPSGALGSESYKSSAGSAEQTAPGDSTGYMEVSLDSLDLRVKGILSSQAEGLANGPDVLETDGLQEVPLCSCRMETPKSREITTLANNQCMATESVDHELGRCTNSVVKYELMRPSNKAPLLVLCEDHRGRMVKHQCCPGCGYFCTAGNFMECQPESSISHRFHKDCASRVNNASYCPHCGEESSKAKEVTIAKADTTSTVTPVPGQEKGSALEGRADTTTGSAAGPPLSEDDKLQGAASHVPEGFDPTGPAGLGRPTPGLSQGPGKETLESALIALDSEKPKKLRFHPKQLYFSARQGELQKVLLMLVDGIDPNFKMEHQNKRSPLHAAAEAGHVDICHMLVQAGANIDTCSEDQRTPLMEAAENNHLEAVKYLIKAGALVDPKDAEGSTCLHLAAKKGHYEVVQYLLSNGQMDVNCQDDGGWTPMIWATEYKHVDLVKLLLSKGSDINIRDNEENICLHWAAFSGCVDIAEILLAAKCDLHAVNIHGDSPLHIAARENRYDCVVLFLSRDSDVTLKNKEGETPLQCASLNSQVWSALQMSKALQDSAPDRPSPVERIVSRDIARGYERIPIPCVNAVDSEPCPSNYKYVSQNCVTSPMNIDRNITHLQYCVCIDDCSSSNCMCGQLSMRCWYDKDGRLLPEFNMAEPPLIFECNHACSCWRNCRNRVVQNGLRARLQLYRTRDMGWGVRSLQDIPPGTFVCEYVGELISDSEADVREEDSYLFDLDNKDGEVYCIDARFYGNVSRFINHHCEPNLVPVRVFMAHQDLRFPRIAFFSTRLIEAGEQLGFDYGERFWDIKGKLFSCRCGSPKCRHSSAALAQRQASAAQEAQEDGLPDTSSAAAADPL

[2] = biological target: T2, Histone-lysine N-methyltransferase EHMT2 (Homo sapiens, UniProt Q96KQ7); experiment: Binding affinity to human G9a (913 to 1193 residues) assessed as dissociation constant measured after 1 hr by isothermal titration calorimetry method
T2 sequence (Q96KQ7 whole entry): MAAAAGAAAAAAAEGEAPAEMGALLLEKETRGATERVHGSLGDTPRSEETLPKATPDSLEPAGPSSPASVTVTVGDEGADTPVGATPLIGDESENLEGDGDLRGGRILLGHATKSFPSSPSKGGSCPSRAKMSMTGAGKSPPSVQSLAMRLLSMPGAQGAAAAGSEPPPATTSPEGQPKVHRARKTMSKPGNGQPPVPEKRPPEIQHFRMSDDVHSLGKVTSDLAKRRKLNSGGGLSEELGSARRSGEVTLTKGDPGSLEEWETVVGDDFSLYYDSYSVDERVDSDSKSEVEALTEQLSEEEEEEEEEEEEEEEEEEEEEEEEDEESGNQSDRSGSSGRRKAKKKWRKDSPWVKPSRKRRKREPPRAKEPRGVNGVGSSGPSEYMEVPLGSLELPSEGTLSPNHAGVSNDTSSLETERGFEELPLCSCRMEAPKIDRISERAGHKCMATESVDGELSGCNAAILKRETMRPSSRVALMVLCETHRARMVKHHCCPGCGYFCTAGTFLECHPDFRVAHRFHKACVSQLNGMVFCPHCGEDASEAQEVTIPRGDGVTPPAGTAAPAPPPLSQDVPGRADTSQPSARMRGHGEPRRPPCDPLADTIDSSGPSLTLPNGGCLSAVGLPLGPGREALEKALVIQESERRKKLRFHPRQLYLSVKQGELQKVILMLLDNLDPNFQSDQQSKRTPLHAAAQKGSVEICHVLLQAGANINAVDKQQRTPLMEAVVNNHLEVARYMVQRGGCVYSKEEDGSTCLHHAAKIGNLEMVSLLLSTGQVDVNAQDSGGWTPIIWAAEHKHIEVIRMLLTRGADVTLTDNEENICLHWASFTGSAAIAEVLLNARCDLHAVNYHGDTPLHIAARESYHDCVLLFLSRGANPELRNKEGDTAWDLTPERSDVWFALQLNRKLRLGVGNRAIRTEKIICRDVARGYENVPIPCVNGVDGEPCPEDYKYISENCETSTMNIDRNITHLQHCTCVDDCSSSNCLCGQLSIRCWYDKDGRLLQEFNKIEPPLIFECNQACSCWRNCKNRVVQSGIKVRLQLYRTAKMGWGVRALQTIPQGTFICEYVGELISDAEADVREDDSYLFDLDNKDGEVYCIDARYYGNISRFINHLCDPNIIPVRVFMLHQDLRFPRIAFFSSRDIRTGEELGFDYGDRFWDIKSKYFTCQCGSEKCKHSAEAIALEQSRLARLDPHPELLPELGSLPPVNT
Procedure, shortened: (§1)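 ITC at 25 °C in 50 mM Tris-HCl pH 7.5, 150 mM NaCl, 1% DMSO; 500 μM compound in syringe titrated into 50 μM G9a or GLP catalytic domain in cell (initial 0.4 μL injection then 13 injections), stirring 750 rpm; run time about 50 min; single binding site fit; mean ± SD of two independent measurements.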

[3] = biological target: T1, Histone-lysine N-methyltransferase EHMT1; experiment: Binding affinity to human GLP (982 to 1266 residues) assessed as dissociation constant measured after 1 hr by isothermal titration calorimetry method; procedure, shortened: as §1
[4] = biological target: T2, Histone-lysine N-methyltransferase EHMT2; experiment: Inhibition of human G9a (913 to 1193 residues) using H3 peptide substrate preincubated for 5 mins followed by SAM addition measured after 10 mins by SAHH-coupled biochemical assay
[5] = biological target: T3, Histone-lysine N-methyltransferase EHMT2 (Homo sapiens) (UniProt Q96KQ7); experiment: Inhibition of human G9a (913 to 1193 residues) assessed as covalent modification by measuring G9a adduct formation at 50 uM incubated for 1 hr by mass spectrometry relative to control
T3 sequence (whole entry): T2 sequence (Q96KQ7 whole entry)
Procedure, shortened: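 Purified G9a or GLP catalytic domain (5 μM) in 50 mM Tris-HCl pH 7.5, 150 mM NaCl incubated with 50 μM compound or DMSO at room temperature (1 h, or 30 and 60 min in time course); intact mass by ESI LC/MS-TOF; adduct % = adduct/(protein + adduct) × 100.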

IC50 [1] | Kd [2] | Kd [3] | IC50 [4] | inhibition [5] | Compound
151 nM | 48 nM | 16 nM | 211 nM |  | CCC(=O)Nc1cc(NC2CCN(C(C)C)CC2)c2cc(OC)c(OCCCN3CCCC3)cc2n1
 |  |  |  | 40% | C=CC(=O)Nc1nc(NC2CCN(C(C)C)CC2)c2cc(OC)c(OCCCN3CCCC3)cc2n1
